From ChEMBL document CHEMBL3407394, “Synthesis and in vitro anticancer activity evaluation of novel bioreversible phosphate inositol derivatives” (Eur J Med Chem, 2015)

Experiments:
A549 [1] = assay: Cytotoxicity against human A549 cells assessed as growth inhibition at 10 ug/ml after 72 hrs by MTT assay; format: functional; conditions: A549, 72 h, read-out: GI
Summary of the method: (§1)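 Single-concentration screen in A549, HeLa or MDA-MB-231 cells cultured in DMEM, 10% FBS, 1% penicillin/streptomycin. About 1000 cells/well were preincubated 12 h, and compound diluted in DMEM to the final well concentration (0.5% DMSO) for 72 h at 37 °C, 5% CO2. Readout was MTT 4 h, DMSO-solubilized formazan, OD570, with inhibition relative to DMSO vehicle. Cisplatin in 1% NaCl (pH 7) served as positive control.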

HeLa [2] = assay: Cytotoxicity against human HeLa cells assessed as growth inhibition at 10 ug/ml after 72 hrs by MTT assay; format: functional; conditions: read-out: GI; summary of the method: as §1
MDA-MB-231 [3] = assay: Cytotoxicity against human MDA-MB-231 cells assessed as growth inhibition at 10 ug/ml after 72 hrs by MTT assay; format: functional; conditions: MDA-MB-231, 72 h, read-out: GI; summary of the method: as §1
[4] = Cytotoxicity against human MCF10A cells assessed as growth inhibition at 10 ug/ml after 72 hrs by MTT assay; format: cell-based, MCF-10A; conditions: read-out: GI
Summary of the method: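 MCF10A cells in DMEM/F12 plus 5% horse serum, about 1000 per well, were incubated 12 h, then treated at one final well concentration diluted in DMEM (0.5% DMSO) for 72 h, 37 °C, 5% CO2. Viability was by MTT: 4 h in fresh medium, formazan dissolved in DMSO, absorbance at 570 nm, normalized to vehicle controls. Cisplatin in 1% NaCl, pH 7, was the positive control.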

A549 [5] = assay: Cytotoxicity against human A549 cells assessed as growth inhibition after 72 hrs by MTT assay; format: functional, cell-based; conditions: A549, 72 h
Summary of the method: (§2)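 A549, HeLa and MDA-MB-231 cells were grown in DMEM with 10% FBS and 1% penicillin/streptomycin. About 1000 cells/well were seeded and left 12 h, then exposed to a dilution series in DMSO (final 0.5% DMSO) for 72 h at 37 °C, 5% CO2. MTT in fresh medium was added for 4 h, formazan dissolved in DMSO, and OD570 read. Viability was normalized to vehicle, and IC50 taken by linear regression of concentration-response curves.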

HeLa [6] = assay: Cytotoxicity against human HeLa cells assessed as growth inhibition after 72 hrs by MTT assay; format: functional, cell-based; summary of the method: as §2
MDA-MB-231 [7] = assay: Cytotoxicity against human MDA-MB-231 cells assessed as growth inhibition after 72 hrs by MTT assay; format: functional, cell-based; conditions: MDA-MB-231, 72 h; summary of the method: as §2
[8] = Cytotoxicity against human MCF10A cells assessed as growth inhibition after 72 hrs by MTT assay; format: cell-based; conditions: MCF-10A
Summary of the method: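 MCF10A non-cancerous cells were maintained in DMEM/F12 with 5% horse serum. About 1000 cells/well were seeded and attached for 12 h, then dosed over a dilution series (DMSO vehicle, final 0.5%) for 72 h at 37 °C, 5% CO2. MTT in fresh medium ran 4 h, formazan was dissolved in DMSO and OD570 measured. Viability was relative to vehicle-treated cells, and IC50 came from linear regression of concentration-response curves.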

## CC(=O)Oc1ccc(COP(=O)(OCc2ccc(OC(C)=O)cc2)O[C@@H]2[C@@H](OCc3ccccc3)[C@H](OP(=O)(OCc3ccc(OC(C)=O)cc3)OCc3ccc(OC(C)=O)cc3)[C@H](OCc3ccccc3)[C@H](OCc3ccccc3)[C@H]2OCc2ccccc2)cc1
A549 [1]
  inhibition of growth at 10 µg/mL: 27.1%
HeLa [2]
  inhibition of growth at 10 µg/mL: 27.2%
MDA-MB-231 [3]
  inhibition of growth at 10 µg/mL: 88.4%
[4]
  inhibition at 72 h, 10 ug/ml: 10.5%
A549 [5]
  IC50: 26.7 µM
HeLa [6]
  IC50: 12.2 µM
MDA-MB-231 [7]
  IC50: 28.6 µM
[8]
  IC50: > 40 µM

## CC(=O)Oc1ccc(COP(=O)(OCc2ccc(OC(C)=O)cc2)OC2C(OCc3ccccc3)C3OC(C)OC(C3OCc3ccccc3)C2OCc2ccccc2)cc1 (centres undefined)
A549 [1]
  inhibition of growth at 10 µg/mL: 96.6%
HeLa [2]
  inhibition of growth at 10 µg/mL: 100%
MDA-MB-231 [3]
  inhibition of growth at 10 µg/mL: 9.5%
[4]
  inhibition at 72 h, 10 ug/ml: 98.1%
A549 [5]
  IC50: 11.4 µM
HeLa [6]
  IC50: 2.79 µM
MDA-MB-231 [7]
  IC50: 2.85 µM
[8]
  IC50: 8.19 µM

## CC(=O)Oc1ccc(COP(=O)(OCc2ccc(OC(C)=O)cc2)OC2C3OC4OC(C3OCc3ccccc3)C(OCc3ccccc3)C2O4)cc1 (centres undefined)
A549 [1]
  inhibition of growth at 10 µg/mL: 88.9%
HeLa [2]
  inhibition of growth at 10 µg/mL: 100%
MDA-MB-231 [3]
  inhibition of growth at 10 µg/mL: 95.8%
[4]
  inhibition at 72 h, 10 ug/ml: 20.1%
A549 [5]
  IC50: 6.75 µM
HeLa [6]
  IC50: 1.26 µM
MDA-MB-231 [7]
  IC50: 2.77 µM
[8]
  IC50: 45.4 µM
